Experimental data published in ChEMBL document CHEMBL1143873, “Synthesis and biological evaluation of 2-alkylaminoethyl-1,1-bisphosphonic acids against Trypanosoma cruzi and Toxoplasma gondii targeting farnesyl diphosphate synthase” (Bioorg Med Chem, 2008).

What was measured:
[1] = tested on: Toxoplasma gondii; experiment: Growth inhibition of Toxoplasma gondii tachyzoites in HFF cells; assay type: functional, organism-based
[2] = tested on: Trypanosoma cruzi; experiment: Growth inhibition of Trypanosoma cruzi amastigotes in rat L6E9 cells; assay type: functional, organism-based
[3] = molecular target: T1, Farnesyl diphosphate synthase (Trypanosoma cruzi, UniProt Q8WS26); experiment: Inhibition of Trypanosoma cruzi FPPS
T1 sequence (Q8WS26 whole entry): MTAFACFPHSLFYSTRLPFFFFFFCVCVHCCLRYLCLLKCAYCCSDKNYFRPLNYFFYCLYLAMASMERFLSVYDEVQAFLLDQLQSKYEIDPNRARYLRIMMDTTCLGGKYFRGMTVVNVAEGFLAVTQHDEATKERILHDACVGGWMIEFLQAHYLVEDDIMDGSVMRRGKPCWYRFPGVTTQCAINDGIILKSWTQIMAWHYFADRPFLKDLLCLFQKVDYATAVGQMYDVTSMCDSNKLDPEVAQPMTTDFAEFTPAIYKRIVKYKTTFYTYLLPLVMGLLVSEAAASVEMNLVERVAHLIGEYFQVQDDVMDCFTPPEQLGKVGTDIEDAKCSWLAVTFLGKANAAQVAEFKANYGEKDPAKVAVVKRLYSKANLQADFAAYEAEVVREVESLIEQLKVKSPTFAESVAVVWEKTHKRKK
Outline: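 Recombinant TcFPPS (10–20 ng) started into prewarmed buffer of 10 mM Hepes pH 7.4, 5 mM MgCl2, 2 mM DTT, 100 μM [4-14C]IPP, 100 μM DMAPP; 30 min at 37 °C; quenched with HCl, then alkalinised; hexane-extracted product counted by scintillation.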

[4] = molecular target: T2, Farnesyl diphosphate synthase (Toxoplasma gondii, UniProt Q197X6); experiment: Inhibition of Toxoplasma gondii FPPS
T2 sequence (Q197X6 whole entry): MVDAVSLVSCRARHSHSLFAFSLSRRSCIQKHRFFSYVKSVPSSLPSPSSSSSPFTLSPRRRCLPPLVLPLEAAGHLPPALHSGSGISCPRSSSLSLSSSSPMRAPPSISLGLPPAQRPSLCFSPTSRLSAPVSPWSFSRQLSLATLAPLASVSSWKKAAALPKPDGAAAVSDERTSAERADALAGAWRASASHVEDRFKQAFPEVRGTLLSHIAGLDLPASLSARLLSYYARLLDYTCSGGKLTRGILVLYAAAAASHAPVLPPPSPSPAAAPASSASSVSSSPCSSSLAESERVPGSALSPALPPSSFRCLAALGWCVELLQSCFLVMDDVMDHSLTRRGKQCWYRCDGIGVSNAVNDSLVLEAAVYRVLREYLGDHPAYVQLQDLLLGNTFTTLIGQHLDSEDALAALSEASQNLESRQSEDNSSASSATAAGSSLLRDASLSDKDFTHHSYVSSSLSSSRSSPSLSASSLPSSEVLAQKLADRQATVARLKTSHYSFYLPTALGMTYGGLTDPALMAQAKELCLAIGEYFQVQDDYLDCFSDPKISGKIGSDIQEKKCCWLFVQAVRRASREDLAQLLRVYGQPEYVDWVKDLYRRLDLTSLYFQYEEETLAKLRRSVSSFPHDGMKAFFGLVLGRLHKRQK
Outline: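 Recombinant TgFPPS (10–20 ng) started into prewarmed buffer of 10 mM Hepes pH 7.4, 1 mM MgCl2, 2 mM DTT, 100 μM [4-14C]IPP, 100 μM DMAPP; 30 min at 37 °C; quenched with HCl, then alkalinised; hexane-extracted product counted by scintillation.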

[5] = tested on: Trypanosoma cruzi; experiment: Growth inhibition of Trypanosoma cruzi amastigotes in rat L6E9 cells at 10 uM; assay type: functional; conditions: read-out: GI

IC50 [2] [nM] | IC50 [3] [nM] | SMILES | IC50 [1] [nM] | IC50 [4] [nM] | inhibition of growth at 10 µM [5] [%]
> 50000 | 515 | CC(C)CNCC(P(=O)(O)O)P(=O)(O)O | 74500 | 181 | –
14000 | 760 | O=P(O)(O)C(CNN1CCCC1)P(=O)(O)O | 13300 | 361 | –
6100 | 287 | O=P(O)(O)C(CNN1CCCCC1)P(=O)(O)O | 70600 | 165 | –
– | 13 | O=P(O)(O)C(CNC1CCCCC1)P(=O)(O)O | 57300 | 337 | 36.3
> 50000 | 944 | CCC(C)NCC(P(=O)(O)O)P(=O)(O)O (stereo not drawn) | > 100000 | 112 | –

More lines, now with the values behind:

SMILES | IC50 [2] [nM] | IC50 [3] [nM] | IC50 [1] [nM] | IC50 [4] [nM] | inhibition of growth at 10 µM [5] [%]
CCCCCCNCC(P(=O)(O)O)P(=O)(O)O | 840 | 490 | 9370 | 137 | –
CCCCCCCCNCC(P(=O)(O)O)P(=O)(O)O | 4100 | 1010 | 2600 | 87 | –
CCCCCCCNCC(P(=O)(O)O)P(=O)(O)O | 10000 | 58 | > 50000 | 95 | –
CC(C)CCNCC(P(=O)(O)O)P(=O)(O)O | 10000 | 420 | 36900 | 275 | –
N#CSCCOc1ccc(Oc2ccccc2)cc1 | 12000 | – | – | – | –
CC(C)(C)NCC(P(=O)(O)O)P(=O)(O)O | 10000 | 1210 | 42800 | 286 | –
CCCCNCC(P(=O)(O)O)P(=O)(O)O | 4800 | 2280 | 48700 | 206 | –
CC(C)NCC(P(=O)(O)O)P(=O)(O)O | > 50000 | 1400 | 69800 | 253 | –
CCCNCC(P(=O)(O)O)P(=O)(O)O | > 50000 | 38 | 6330 | 298 | –
CCCCCNCC(P(=O)(O)O)P(=O)(O)O | 540 | 1840 | > 50000 | 80 | –
CCCCCCC(O)(P(=O)(O)O)P(=O)(O)O | 18000 | – | – | – | –
